Measured values as given in ChEMBL document CHEMBL1938297, “Synthesis, radiofluorination and pharmacological evaluation of a fluoromethyl spirocyclic PET tracer for central σ1 receptors and comparison with fluoroalkyl homologs” (Bioorg Med Chem, 2012).

What was measured:
Lung = assay: Biodistribution in CD1 mouse lung at 300 kBq, iv after 120 mins by gamma counting; assay type: ADME, organism-based; conditions: in vivo, 2 h
In short: (§1)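 Female CD-1 mice received the 18F tracer iv at 300 kBq in 0.9% NaCl containing 5% ethanol; 3–6 animals per time point (5, 30, 60, 120 min p.i.). Animals anaesthetized, blood and urine collected, killed by cervical luxation, organs dissected and weighed, counted in calibrated gamma counter. %ID/g = tissue counts / initial dose counts / tissue weight; mean with SD.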

Striatum = assay: Biodistribution in CD1 mouse striatum in brain saggital section at 24 MBq, iv at 45 mins by autoradiography; assay type: ADME, organism-based; conditions: in vivo, 0.75 h
In short: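 Ex vivo autoradiography: female CD-1 mouse given 18F tracer iv (24 MBq), killed 45 min p.i.; brain hemispheres frozen in isopentane (−35 °C), 12 µm sagittal cryostat sections thaw-mounted, air-dried and exposed to 18F-sensitive phosphor screens. Regional uptake compared with anterior olfactory bulb as nontarget region (target-to-nontarget ratio).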

Mus musculus [1] = assay: Biodistribution in CD1 mouse gonads at 300 kBq, iv after 30 mins by gamma counting; assay type: ADME, organism-based, Gonad; conditions: in vivo, 0.5 h
In short: (§2)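 Female CD-1 mice received [18F]1 (300 kBq) i.v.; 3–6 animals per time point anesthetized at 5, 30, 60 or 120 min p.i., blood and urine collected, animals euthanized by cervical dislocation, organs dissected and weighed. Radioactivity counted in a calibrated gamma counter; % ID/g = tissue counts / initial dose counts / tissue weight; means with SD.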

Mus musculus [2] = assay: Biodistribution in CD1 mouse eye at 300 kBq, iv after 5 mins by gamma counting; assay type: ADME, organism-based; conditions: in vivo; in short: as §2
Mus musculus [3] = assay: Biodistribution in CD1 mouse fat at 300 kBq, iv after 120 mins by gamma counting; assay type: ADME, organism-based, Adipose tissue; conditions: in vivo, 2 h; in short: as §2
Liver = assay: Biodistribution in CD1 mouse liver at 300 kBq, iv after 60 mins by gamma counting; assay type: ADME, organism-based; conditions: in vivo, 1 h; in short: as §1
Blood [4] = assay: Biodistribution in CD1 mouse blood at 300 kBq, iv after 60 mins by gamma counting; assay type: ADME, organism-based; conditions: in vivo, 1 h; in short: as §2
Cerebellum [5] = assay: Biodistribution in CD1 mouse cerebellum in brain saggital section at 24 MBq, iv at 45 mins by autoradiography; assay type: ADME, organism-based; conditions: in vivo, 0.75 h
In short: (§3)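 Female CD-1 mouse given [18F]1 (24 MBq) i.v. and sacrificed at 45 min. Brain hemispheres frozen in isopentane (−35 °C), cut into 12 µm sagittal cryosections, thaw-mounted, air-dried and exposed to 18F-sensitive storage phosphor screens. Anterior olfactory bulb served as nontarget region for target-to-nontarget ratios.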

[6] = Metabolic stability in CD1 mouse brain homogenate assessed as compound remaining at 191 MBq, iv after 60 mins by radio-HPLC/TLC analysis; assay type: ADME, organism-based; conditions: read-out: Stability
In short: (§4)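 Female CD-1 mice were injected with the radiotracer via the tail vein and killed at 30 or 60 min p.i. Whole brains (n = 2 per time) were homogenised in 50 mM TRIS–HCl pH 7.4 at 4 °C and extracted twice with ice-cold acetonitrile. Concentrated extracts were analysed by radio-HPLC and radio-TLC to give % parent versus radiometabolites.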

Blood [7] = assay: Biodistribution in CD1 mouse blood at 300 kBq, iv after 120 mins by gamma counting; assay type: ADME, organism-based; conditions: in vivo, 2 h; in short: as §2
Cerebellum [8] = assay: Biodistribution in CD1 mouse cerebellum at 300 kBq, iv after 5 mins by gamma counting; assay type: ADME, organism-based; conditions: in vivo; in short: as §2
Mus musculus [9] = assay: Biodistribution in CD1 mouse dorsomedial hyphalmus in brain saggital section at 24 MBq, iv at 45 mins by autoradiography; assay type: ADME, organism-based; conditions: in vivo, 0.75 h; in short: as §3
Kidney = assay: Biodistribution in CD1 mouse kidney at 300 kBq, iv after 60 mins by gamma counting; assay type: ADME, organism-based; conditions: in vivo, 1 h; in short: as §1
Stomach [10] = assay: Biodistribution in CD1 mouse stomach at 300 kBq, iv after 120 mins by gamma counting; assay type: ADME, organism-based; conditions: in vivo, 2 h; in short: as §1
Stomach [11] = assay: Biodistribution in CD1 mouse stomach at 300 kBq, iv after 30 mins by gamma counting; assay type: ADME, organism-based; conditions: in vivo, 0.5 h; in short: as §1
Mus musculus [12] = assay: Biodistribution in CD1 mouse small intestine at 300 kBq, iv after 120 mins by gamma counting; assay type: ADME, organism-based; conditions: in vivo, 2 h; in short: as §1
[13] = Biodistribution in CD1 mouse urine at 300 kBq, iv after 5 mins by gamma counting; assay type: ADME, organism-based; conditions: in vivo
In short: (§5)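 Female CD-1 mice received 300 kBq of the radiotracer i.v.; 3–6 animals per time point were anaesthetised at 5, 30, 60 or 120 min p.i. Blood and urine were collected, animals were killed by cervical dislocation, and organs were dissected and weighed. Activity was counted in a calibrated gamma counter and expressed as % injected dose per g wet tissue, mean with SD.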

Mus musculus [14] = assay: Biodistribution in CD1 mouse gonads at 300 kBq, iv after 60 mins by gamma counting; assay type: ADME, organism-based, Gonad; conditions: in vivo, 1 h; in short: as §2
Mus musculus [15] = assay: Biodistribution in CD1 mouse thymus at 300 kBq, iv after 120 mins by gamma counting; assay type: ADME, organism-based; conditions: in vivo, 2 h; in short: as §1
[16] = Chemical stability of the compound in 0.9% NaCl solution at pH 7.2 assessed as compound remaining after 2 hrs by radio-HPLC/TLC analysis; assay type: physicochemical; conditions: read-out: Stability
In short: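 Radiotracer incubated 120 min at 40 °C in 0.9% NaCl (pH 7.2), phosphate-saline (0.1 M sodium phosphate, 0.15 M NaCl, pH 7.2) or 0.01 M TRIS–HCl (pH 7.4 at 21 °C). Aliquots were taken at set times and analysed by radio-TLC on silica and by gradient radio-HPLC on RP-18 (MeCN/20 mM ammonium acetate, 254 nm), giving % unchanged tracer; n = 2.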

Femur [17] = assay: Biodistribution in CD1 mouse femur at 300 kBq, iv after 30 mins by gamma counting; assay type: ADME, organism-based; conditions: in vivo, 0.5 h; in short: as §2
Blood [18] = assay: Biodistribution in CD1 mouse blood at 300 kBq, iv after 5 mins by gamma counting; assay type: ADME, organism-based; conditions: in vivo; in short: as §2
Cerebellum [19] = assay: Biodistribution in CD1 mouse cerebellum at 300 kBq, iv after 60 mins by gamma counting; assay type: ADME, organism-based; conditions: in vivo, 1 h; in short: as §2
[20] = Biodistribution in CD1 mouse intestinal content at 300 kBq, iv after 30 mins by gamma counting; assay type: ADME, organism-based, Intestine; conditions: in vivo, 0.5 h; in short: as §1
Pancreas = assay: Biodistribution in CD1 mouse pancreas at 300 kBq, iv after 60 mins by gamma counting; assay type: ADME, organism-based; conditions: in vivo, 1 h; in short: as §1
Mus musculus [21] = assay: Biodistribution in CD1 mouse adrenals at 300 kBq, iv after 60 mins by gamma counting; assay type: ADME, organism-based, Adrenal gland; conditions: in vivo, 1 h; in short: as §2
[22] = Biodistribution in CD1 mouse urine at 300 kBq, iv after 60 mins by gamma counting; assay type: ADME, organism-based; conditions: in vivo, 1 h; in short: as §5
[23] = Biodistribution in CD1 mouse intestinal content at 300 kBq, iv after 60 mins by gamma counting; assay type: ADME, organism-based, Intestine; conditions: in vivo, 1 h; in short: as §1
Brain = assay: Drug metabolism in CD1 mouse brain homogenates assessed as radiometabolites at 191 MBq, iv after 30 mins by radio-HPLC/TLC analysis; assay type: ADME, organism-based; conditions: in vivo, 0.5 h; in short: as §4
Heart = assay: Biodistribution in CD1 mouse heart at 300 kBq, iv after 60 mins by gamma counting; assay type: ADME, organism-based; conditions: in vivo, 1 h; in short: as §1
[24] = Biodistribution in CD1 mouse urine at 300 kBq, iv after 120 mins by gamma counting; assay type: ADME, organism-based; conditions: in vivo, 2 h; in short: as §5
Mus musculus [25] = assay: Biodistribution in CD1 mouse gonads at 300 kBq, iv after 120 mins by gamma counting; assay type: ADME, organism-based, Gonad; conditions: in vivo, 2 h; in short: as §2
Femur [26] = assay: Biodistribution in CD1 mouse femur at 300 kBq, iv after 120 mins by gamma counting; assay type: ADME, organism-based; conditions: in vivo, 2 h; in short: as §2
Muscle tissue = assay: Biodistribution in CD1 mouse muscle at 300 kBq, iv after 60 mins by gamma counting; assay type: ADME, organism-based; conditions: in vivo, 1 h; in short: as §1
Mus musculus [27] = assay: Biodistribution in CD1 mouse small intestine at 300 kBq, iv after 60 mins by gamma counting; assay type: ADME, organism-based; conditions: in vivo, 1 h; in short: as §1

In the case of `[18F]CC1OC2(CCN(Cc3ccccc3)CC2)c2ccccc21` (stereo not given), the Drug uptake (Lung) is reported as 6.82 % ID/g, the Drug uptake (Striatum) is reported as “Active” and the Drug uptake (Mus musculus [1]) is reported as 4.75 % ID/g. The Drug uptake (Mus musculus [2]) was 1.89 % ID/g, the Drug uptake (Mus musculus [3]) was 2.08 % ID/g and the Drug uptake (Liver) was 3.98 % ID/g. For the same compound, the Drug uptake (Blood [4]) was 0.16 % ID/g, the Drug uptake (Cerebellum [5]) was “Active” and the remaining at 1 h [6] was 79%. For the same compound, the Drug uptake (Blood [7]) was 0.15 % ID/g, the Drug uptake (Cerebellum [8]) was 8.2 % ID/g and the Drug uptake (Mus musculus [9]) was “Active”. It also gave a Drug uptake (Kidney) of 6.03 % ID/g, a Drug uptake (Stomach [10]) of 1.9 % ID/g and a Drug uptake (Stomach [11]) of 3.52 % ID/g. For the same compound, the Drug uptake (Mus musculus [12]) was 25.9 % ID/g, the Drug uptake [13] was 3.99 % ID/g and the Drug uptake (Mus musculus [14]) was 3.28 % ID/g. The Drug uptake (Mus musculus [15]) was 2.52 % ID/g, the remaining at 2 h [16] was 96.9% and the Drug uptake (Femur [17]) was 4.34 % ID/g. It also gave a Drug uptake (Blood [18]) of 0.73 % ID/g, a Drug uptake (Cerebellum [19]) of 4.27 % ID/g and a Drug uptake [20] of 0.4 % ID/g. The Drug uptake (Pancreas) was 9.27 % ID/g, the Drug uptake (Mus musculus [21]) was 7.48 % ID/g and the Drug uptake [22] was 45.5 % ID/g. The Drug uptake [23] was 0.32 % ID/g, the Drug metabolism (Brain) was “Active” and the Drug uptake (Heart) was 2.96 % ID/g. For the same compound, the Drug uptake [24] was 56.46 % ID/g, the Drug uptake (Mus musculus [25]) was 3.55 % ID/g and the Drug uptake (Femur [26]) was 1.92 % ID/g. It also gave a Drug uptake (Muscle tissue) of 0.97 % ID/g and a Drug uptake (Mus musculus [27]) of 23.46 % ID/g.
